Where a SMILES comes first, the peptide text is derived from it. [ ]: non-standard residue; d: D form. Aib = CC(C)(N)C(=O)O
How the values were obtained:
[1] = test system: Human immunodeficiency virus 1; experiment: Antiviral activity against HIV1 in human HeLa-CD4-LTR-beta-gal (MAGI) cells assessed as inhibition of viral replication after 48 hrs by multinuclear activation of galactosidase indicator assay; settings: Human immunodeficiency virus 1, HeLa
[2] = test system: Human immunodeficiency virus 1; experiment: Binding affinity to HIV1 heptad repeat 1 peptide N36 assessed as melting temperature of drug-HR1 peptide complex
Outline: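 HR2 peptide and N36 (HR1) peptide mixed, each at 10 μM final in PBS pH 7.4, incubated 37 °C for 30 min, then followed by CD through thermal unfolding; Tm taken as the midpoint of the unfolding transition.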

EC50 [1] [µM] | Compound | Tm [2] [°C]
0.0071 | CC[C@H](C)[C@H](NC(=O)[C@H](CCCCN)NC(=O)[C@H](CCCCN)NC(=O)[C@H](CC(=O)O)NC(=O)[C@H](Cc1c[nH]c2ccccc12)NC(=O)[C@H](CCC(=O)O)NC(=O)[C@H](CCC(=O)O)NC(=O)[C@@H](N)Cc1c[nH]c2ccccc12)C(=O)N[C@@H](CCC(=O)O)C(=O)N[C@@H](CCC(=O)O)C(=O)N[C@@H](Cc1ccc(O)cc1)C(=O)N[C@H](C(=O)N[C@@H](CCCCN)C(=O)N[C@@H](CCCCN)C(=O)N[C@H](C(=O)N[C@@H](CCC(=O)O)C(=O)N[C@@H](CCC(=O)O)C(=O)N[C@@H](CC(C)C)C(=O)N[C@H](C(=O)N[C@@H](CCCCN)C(=O)N[C@@H](CCCCN)C(=O)N[C@@H](CO)C(=O)NC(C)(C)C(=O)N[C@@H](CCC(=O)O)C(=O)N[C@@H](CCC(N)=O)C(=O)N[C@@H](CCC(N)=O)C(=O)NC(C)(C)C(=O)N[C@@H](CCCCN)C(=O)N[C@@H](CC(N)=O)C(=O)O)[C@@H](C)CC)[C@@H](C)CC)[C@@H](C)O (H-WEEWDKKIEEYTKKIEELIKKS[Aib]EQQ[Aib]KN-OH) | –
0.0313 | CC[C@H](C)[C@H](NC(=O)[C@H](CCCCN)NC(=O)[C@H](CCCCN)NC(=O)[C@H](CC(=O)O)NC(=O)[C@H](Cc1c[nH]c2ccccc12)NC(=O)[C@H](CCC(=O)O)NC(=O)[C@H](CCC(=O)O)NC(=O)[C@@H](N)Cc1c[nH]c2ccccc12)C(=O)N[C@@H](CCC(=O)O)C(=O)N[C@@H](CCC(=O)O)C(=O)N[C@@H](Cc1ccc(O)cc1)C(=O)N[C@H](C(=O)N[C@@H](CCCCN)C(=O)N[C@@H](CCCCN)C(=O)N[C@H](C(=O)N[C@@H](CCC(=O)O)C(=O)N[C@@H](CCC(=O)O)C(=O)N[C@@H](CC(C)C)C(=O)N[C@H](C(=O)N[C@@H](CCCCN)C(=O)N[C@@H](CCCCN)C(=O)N[C@@H](CO)C(=O)NC(C)(C)C(=O)NCC(=O)N[C@@H](CCC(N)=O)C(=O)N[C@@H](CCC(N)=O)C(=O)NC(C)(C)C(=O)NCC(=O)N[C@@H](CC(N)=O)C(=O)O)[C@@H](C)CC)[C@@H](C)CC)[C@@H](C)O (H-WEEWDKKIEEYTKKIEELIKKS[Aib]GQQ[Aib]GN-OH) | –
0.00087 | CC[C@H](C)[C@H](NC(=O)[C@H](CCCCN)NC(=O)[C@H](CCCCN)NC(=O)[C@H](CC(=O)O)NC(=O)[C@H](Cc1c[nH]c2ccccc12)NC(=O)[C@H](CCC(=O)O)NC(=O)[C@H](CCC(=O)O)NC(=O)[C@@H](N)Cc1c[nH]c2ccccc12)C(=O)N[C@@H](CCC(=O)O)C(=O)N[C@@H](CCC(=O)O)C(=O)N[C@@H](Cc1ccc(O)cc1)C(=O)N[C@H](C(=O)N[C@@H](CCCCN)C(=O)N[C@@H](CCCCN)C(=O)N[C@H](C(=O)NC(C)(C)C(=O)N[C@@H](CCC(=O)O)C(=O)N[C@@H](CC(C)C)C(=O)N[C@H](C(=O)NC(C)(C)C(=O)N[C@@H](CCCCN)C(=O)N[C@@H](CO)C(=O)N[C@@H](CCC(=O)O)C(=O)N[C@@H](CCC(=O)O)C(=O)N[C@@H](CCC(N)=O)C(=O)N[C@@H](CCC(N)=O)C(=O)N[C@@H](CCCCN)C(=O)N[C@@H](CCCCN)C(=O)N[C@@H](CC(N)=O)C(=O)O)[C@@H](C)CC)[C@@H](C)CC)[C@@H](C)O (H-WEEWDKKIEEYTKKI[Aib]ELI[Aib]KSEEQQKKN-OH) | –
0.0256 | CC[C@H](C)[C@H](NC(=O)[C@H](CCCCN)NC(=O)[C@H](CCCCN)NC(=O)[C@H](CC(=O)O)NC(=O)[C@H](Cc1c[nH]c2ccccc12)NC(=O)[C@H](CCC(=O)O)NC(=O)[C@H](CCC(=O)O)NC(=O)[C@@H](N)Cc1c[nH]c2ccccc12)C(=O)N[C@@H](CCC(=O)O)C(=O)N[C@@H](CCC(=O)O)C(=O)N[C@@H](Cc1ccc(O)cc1)C(=O)N[C@H](C(=O)N[C@@H](CCCCN)C(=O)N[C@@H](CCCCN)C(=O)N[C@H](C(=O)NC(C)(C)C(=O)NCC(=O)N[C@@H](CC(C)C)C(=O)N[C@H](C(=O)NC(C)(C)C(=O)NCC(=O)N[C@@H](CO)C(=O)N[C@@H](CCC(=O)O)C(=O)N[C@@H](CCC(=O)O)C(=O)N[C@@H](CCC(N)=O)C(=O)N[C@@H](CCC(N)=O)C(=O)N[C@@H](CCCCN)C(=O)N[C@@H](CCCCN)C(=O)N[C@@H](CC(N)=O)C(=O)O)[C@@H](C)CC)[C@@H](C)CC)[C@@H](C)O (H-WEEWDKKIEEYTKKI[Aib]GLI[Aib]GSEEQQKKN-OH) | –
0.27 | CC[C@H](C)[C@H](NC(=O)CNC(=O)C(C)(C)NC(=O)[C@@H](NC(=O)[C@H](Cc1ccc(O)cc1)NC(=O)CNC(=O)C(C)(C)NC(=O)[C@@H](NC(=O)[C@H](CCCCN)NC(=O)[C@H](CCCCN)NC(=O)[C@H](CC(=O)O)NC(=O)[C@H](Cc1c[nH]c2ccccc12)NC(=O)[C@H](CCC(=O)O)NC(=O)[C@H](CCC(=O)O)NC(=O)[C@@H](N)Cc1c[nH]c2ccccc12)[C@@H](C)CC)[C@@H](C)O)C(=O)N[C@@H](CCC(=O)O)C(=O)N[C@@H](CCC(=O)O)C(=O)N[C@@H](CC(C)C)C(=O)N[C@H](C(=O)N[C@@H](CCCCN)C(=O)N[C@@H](CCCCN)C(=O)N[C@@H](CO)C(=O)N[C@@H](CCC(=O)O)C(=O)N[C@@H](CCC(=O)O)C(=O)N[C@@H](CCC(N)=O)C(=O)N[C@@H](CCC(N)=O)C(=O)N[C@@H](CCCCN)C(=O)N[C@@H](CCCCN)C(=O)N[C@@H](CC(N)=O)C(=O)O)[C@@H](C)CC (H-WEEWDKKI[Aib]GYT[Aib]GIEELIKKSEEQQKKN-OH) | –
0.00054 | CC[C@H](C)[C@H](NC(=O)[C@H](CC(C)C)NC(=O)[C@H](CCC(=O)O)NC(=O)[C@H](CCC(=O)O)NC(=O)[C@@H](NC(=O)[C@H](CCCCN)NC(=O)[C@H](CCCCN)NC(=O)[C@@H](NC(=O)[C@H](Cc1ccc(O)cc1)NC(=O)[C@H](CCC(=O)O)NC(=O)[C@H](CCC(=O)O)NC(=O)[C@@H](NC(=O)[C@H](CCCCN)NC(=O)C(C)(C)NC(=O)[C@H](CC(=O)O)NC(=O)[C@H](Cc1c[nH]c2ccccc12)NC(=O)[C@H](CCC(=O)O)NC(=O)C(C)(C)NC(=O)[C@@H](N)Cc1c[nH]c2ccccc12)[C@@H](C)CC)[C@@H](C)O)[C@@H](C)CC)C(=O)N[C@@H](CCCCN)C(=O)N[C@@H](CCCCN)C(=O)N[C@@H](CO)C(=O)N[C@@H](CCC(=O)O)C(=O)N[C@@H](CCC(=O)O)C(=O)N[C@@H](CCC(N)=O)C(=O)N[C@@H](CCC(N)=O)C(=O)N[C@@H](CCCCN)C(=O)N[C@@H](CCCCN)C(=O)N[C@@H](CC(N)=O)C(=O)O (H-W[Aib]EWD[Aib]KIEEYTKKIEELIKKSEEQQKKN-OH) | –
0.00039 | H-WEEWDKKIEEYTKKIEELIKKSEEQQKKNEEELKK-OH | 71.5

More lines, now with the values behind:

Compound | EC50 [1] [µM] | Tm [2] [°C]
CC[C@H](C)[C@H](NC(=O)[C@H](CC(C)C)NC(=O)[C@H](CCC(=O)O)NC(=O)[C@H](CCC(=O)O)NC(=O)[C@@H](NC(=O)[C@H](CCCCN)NC(=O)C(C)(C)NC(=O)[C@@H](NC(=O)[C@H](Cc1ccc(O)cc1)NC(=O)[C@H](CCC(=O)O)NC(=O)C(C)(C)NC(=O)[C@@H](NC(=O)[C@H](CCCCN)NC(=O)[C@H](CCCCN)NC(=O)[C@H](CC(=O)O)NC(=O)[C@H](Cc1c[nH]c2ccccc12)NC(=O)[C@H](CCC(=O)O)NC(=O)[C@H](CCC(=O)O)NC(=O)[C@@H](N)Cc1c[nH]c2ccccc12)[C@@H](C)CC)[C@@H](C)O)[C@@H](C)CC)C(=O)N[C@@H](CCCCN)C(=O)N[C@@H](CCCCN)C(=O)N[C@@H](CO)C(=O)N[C@@H](CCC(=O)O)C(=O)N[C@@H](CCC(=O)O)C(=O)N[C@@H](CCC(N)=O)C(=O)N[C@@H](CCC(N)=O)C(=O)N[C@@H](CCCCN)C(=O)N[C@@H](CCCCN)C(=O)N[C@@H](CC(N)=O)C(=O)O (H-WEEWDKKI[Aib]EYT[Aib]KIEELIKKSEEQQKKN-OH) | 0.00215 | –
CC[C@H](C)[C@H](NC(=O)CNC(=O)C(C)(C)NC(=O)[C@H](CC(=O)O)NC(=O)[C@H](Cc1c[nH]c2ccccc12)NC(=O)CNC(=O)C(C)(C)NC(=O)[C@@H](N)Cc1c[nH]c2ccccc12)C(=O)N[C@@H](CCC(=O)O)C(=O)N[C@@H](CCC(=O)O)C(=O)N[C@@H](Cc1ccc(O)cc1)C(=O)N[C@H](C(=O)N[C@@H](CCCCN)C(=O)N[C@@H](CCCCN)C(=O)N[C@H](C(=O)N[C@@H](CCC(=O)O)C(=O)N[C@@H](CCC(=O)O)C(=O)N[C@@H](CC(C)C)C(=O)N[C@H](C(=O)N[C@@H](CCCCN)C(=O)N[C@@H](CCCCN)C(=O)N[C@@H](CO)C(=O)N[C@@H](CCC(=O)O)C(=O)N[C@@H](CCC(=O)O)C(=O)N[C@@H](CCC(N)=O)C(=O)N[C@@H](CCC(N)=O)C(=O)N[C@@H](CCCCN)C(=O)N[C@@H](CCCCN)C(=O)N[C@@H](CC(N)=O)C(=O)O)[C@@H](C)CC)[C@@H](C)CC)[C@@H](C)O (H-W[Aib]GWD[Aib]GIEEYTKKIEELIKKSEEQQKKN-OH) | 0.0375 | –
H-WEEWDKKIEEYTKKIEELIKKS-OH | 0.06 | 63.5
H-WEEWDKKIEEYTKKIEELIKKSEEQQKKN-OH | 0.00046 | 65
H-WMEWDREINNYTSLIHSLIEES-OH | > 1 | 38.5
H-WMEWDREINNYTSLIHSLIEESQNQQEKN-OH | 0.046 | 48.5
H-YTSLIEELIKKSEEQQKKNEEELKKLEEWAKKWNWF-OH | 0.0018 | –
enfuvirtide | 0.015 | –
